Measurements: ChEMBL document CHEMBL4689842, “EUbOPEN Chemogenomics Library wave 1” (2021)
Several values for one entry are separate records, joined by “and”; a condition that tells them apart may be missing. Identical values can stand only once.

Tested on: U2OS
Assay: Multiplex assay against U2OS
Assay type: toxicity, cell-based
Details: human
How it was run: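 Live cells carried four stains from seeding: Hoechst33342, BioTracker Green Microtubule Cytoskeleton Dye, MitoTracker Red and Annexin V Alexa Fluor 680. They were imaged on a CQ1 microscope at 37°C and 5% CO2 after compound addition. Using CellPathfinder machine-learning gating, cells were split into Hoechst high-intensity objects or normal cells, normal cells into healthy, pyknosed or fragmented nuclei, and pyknosed cells into mitotic or apoptotic; tubulin, mitochondrial-mass and membrane-permeability phenotypes are per cents of healthy-nucleus cells.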

[1] = 12 h, 1 µM, compound concentration 1 uM, replicate 1
[2] = 12 h, 1 µM, compound concentration 1 uM, replicate 2
[3] = 12 h, 10 µM, compound concentration 10 uM, replicate 1
[4] = 12 h, 10 µM, compound concentration 10 uM, replicate 2
[5] = 24 h, 1 µM, compound concentration 1 uM, replicate 1
[6] = 24 h, 1 µM, compound concentration 1 uM, replicate 2
[7] = 24 h, 10 µM, compound concentration 10 uM, replicate 1
[8] = 24 h, 10 µM, compound concentration 10 uM, replicate 2

SMILES: C=CC(=O)Nc1cc2c(Nc3ccc(F)c(Cl)c3)ncnc2cc1OCCCN1CCOCC1.Cl.Cl [CANERTINIB DIHYDROCHLORIDE]
- Population Apoptotic (%) [1]: 91%
- Population Fragmented Nuclei (%) [1]: 16%
- Population Healthy Nuclei (%) [1]: 0%
- Population Hoechst High Intensity Objects (%) [1]: 5%
- Population Membrane Permeable-Phenotype (%) [1]: 0%
- Population Mitochondria Different-Phenotype (%) [1]: 100%
- Population Mitotic Cells (%) [1]: 8%
- Population Normal (%) [1]: 94%
- Population Pyknosed Nuclei (%) [1]: 83%
- Population Tubulin-Different-Phenotype (%) [1]: 100%
- Total Cell Count [1]: 137
- Population Apoptotic (%) [2]: 95%
- Population Fragmented Nuclei (%) [2]: 10%
- Population Healthy Nuclei (%) [2]: 4%
- Population Hoechst High Intensity Objects (%) [2]: 20%
- Population Membrane Permeable-Phenotype (%) [2]: 100%
- Population Mitotic Cells (%) [2]: 5%
- Population Normal (%) [2]: 79%
- Population Pyknosed Nuclei (%) [2]: 85%
- Total Cell Count [2]: 88
- Population Apoptotic (%) [3]: 22%
- Population Fragmented Nuclei (%) [3]: 5%
- Population Healthy Nuclei (%) [3]: 87%
- Population Hoechst High Intensity Objects (%) [3]: 2%
- Population Membrane Permeable-Phenotype (%) [3]: 38%
- Population Mitochondria Different-Phenotype (%) [3]: 11%
- Population Mitotic Cells (%) [3]: 77%
- Population Normal (%) [3]: 97%
- Population Pyknosed Nuclei (%) [3]: 6%
- Population Tubulin-Different-Phenotype (%) [3]: 17%
- Total Cell Count [3]: 142
- Population Apoptotic (%) [4]: 33%
- Population Fragmented Nuclei (%) [4]: 12%
- Population Healthy Nuclei (%) [4]: 81%
- Population Hoechst High Intensity Objects (%) [4]: 10%
- Population Membrane Permeable-Phenotype (%) [4]: 24%
- Population Mitochondria Different-Phenotype (%) [4]: 22%
- Population Mitotic Cells (%) [4]: 66%
- Population Normal (%) [4]: 89%
- Population Pyknosed Nuclei (%) [4]: 5%
- Population Tubulin-Different-Phenotype (%) [4]: 14%
- Total Cell Count [4]: 122
- Population Apoptotic (%) [5]: 99%
- Population Fragmented Nuclei (%) [5]: 8%
- Population Healthy Nuclei (%) [5]: 4%
- Population Hoechst High Intensity Objects (%) [5]: 13%
- Population Membrane Permeable-Phenotype (%) [5]: 100%
- Population Mitochondria Different-Phenotype (%) [5]: 100%
- Population Mitotic Cells (%) [5]: 0%
- Population Normal (%) [5]: 86%
- Population Pyknosed Nuclei (%) [5]: 87%
- Population Tubulin-Different-Phenotype (%) [5]: 100%
- Total Cell Count [5]: 137
- Population Apoptotic (%) [6]: 100%
- Population Fragmented Nuclei (%) [6]: 14%
- Population Healthy Nuclei (%) [6]: 5%
- Population Hoechst High Intensity Objects (%) [6]: 21%
- Population Normal (%) [6]: 78%
- Population Pyknosed Nuclei (%) [6]: 79%
- Total Cell Count [6]: 85
- Population Apoptotic (%) [7]: 70%
- Population Fragmented Nuclei (%) [7]: 5%
- Population Hoechst High Intensity Objects (%) [7]: 3%
- Population Mitochondria Different-Phenotype (%) [7]: 11%
- Population Mitotic Cells (%) [7]: 29%
- Population Normal (%) [7]: 96%
- Population Pyknosed Nuclei (%) [7]: 9%
- Population Tubulin-Different-Phenotype (%) [7]: 9%
- Total Cell Count [7]: 186
- Population Apoptotic (%) [8]: 42%
- Population Fragmented Nuclei (%) [8]: 9%
- Population Healthy Nuclei (%) [8]: 84%
- Population Hoechst High Intensity Objects (%) [8]: 8%
- Population Membrane Permeable-Phenotype (%) [8]: 20%
- Population Mitochondria Different-Phenotype (%) [8]: 23%
- Population Mitotic Cells (%) [8]: 57%
- Population Normal (%) [8]: 91%
- Population Pyknosed Nuclei (%) [8]: 5%
- Population Tubulin-Different-Phenotype (%) [8]: 19%
- Total Cell Count [8]: 135

SMILES: O=C(NCCN1CCOCC1)c1ccc2c(c1)C(=O)c1ccc(Nc3ccc(F)c(NC(=O)c4ccccc4)c3)cc1CC2 [FS-694]
- Population Apoptotic (%) [3]: 75% and 25%
- Population Healthy Nuclei (%) [3]: 83% and 54%
- Population Membrane Permeable-Phenotype (%) [3]: 67% and 52%
- Population Mitochondria Different-Phenotype (%) [3]: 18% and 50%
- Population Mitotic Cells (%) [3]: 25% and 74%
- Population Normal (%) [3]: 95% and 53%
- Population Pyknosed Nuclei (%) [3]: 8% and 13%
- Population Tubulin-Different-Phenotype (%) [3]: 48% and 88%
- Total Cell Count [3]: 178 and 187
- Population Fragmented Nuclei (%) [4]: 40% and 27%
- Population Healthy Nuclei (%) [4]: 47% and 65%
- Population Membrane Permeable-Phenotype (%) [4]: 53% and 54%
- Population Mitotic Cells (%) [4]: 60% and 90%
- Population Normal (%) [4]: 47% and 90%
- Population Pyknosed Nuclei (%) [4]: 11% and 7%
- Total Cell Count [4]: 150 and 127
- Population Apoptotic (%) [7]: 37% and 42%
- Population Healthy Nuclei (%) [7]: 48% and 84%
- Population Membrane Permeable-Phenotype (%) [7]: 54% and 41%
- Population Mitotic Cells (%) [7]: 62% and 57%
- Population Normal (%) [7]: 55% and 95%
- Population Pyknosed Nuclei (%) [7]: 23% and 8%
- Total Cell Count [7]: 224 and 170
- Population Apoptotic (%) [8]: 50%
- Population Fragmented Nuclei (%) [8]: 45% and 17%
- Population Healthy Nuclei (%) [8]: 39% and 76%
- Population Membrane Permeable-Phenotype (%) [8]: 62% and 37%
- Population Mitotic Cells (%) [8]: 50%
- Population Normal (%) [8]: 47% and 91%
- Population Pyknosed Nuclei (%) [8]: 14% and 5%
- Total Cell Count [8]: 160 and 131
